Screens as filed in PubChem.
Hits are enriched below; roughly 2.5% of the tested compounds scored in any of these assays.
ABHD4 inh: inhibitors of mouse ABHD4; Q8VD66; purified mABHD4, FP-Rh probe fluorescence polarization; inhibition, % at 8.92 µM; actives 0.54% (n = 370,000); AID 720543;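 active = inhibition exceeding the mean over every tested compound plus 3 SD, cut at about 30% in these data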;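 also: 0% = plate median of compound wells and 100% = S159A mutant with DMSO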
Target sequence (Q8VD66 whole entry, looked up): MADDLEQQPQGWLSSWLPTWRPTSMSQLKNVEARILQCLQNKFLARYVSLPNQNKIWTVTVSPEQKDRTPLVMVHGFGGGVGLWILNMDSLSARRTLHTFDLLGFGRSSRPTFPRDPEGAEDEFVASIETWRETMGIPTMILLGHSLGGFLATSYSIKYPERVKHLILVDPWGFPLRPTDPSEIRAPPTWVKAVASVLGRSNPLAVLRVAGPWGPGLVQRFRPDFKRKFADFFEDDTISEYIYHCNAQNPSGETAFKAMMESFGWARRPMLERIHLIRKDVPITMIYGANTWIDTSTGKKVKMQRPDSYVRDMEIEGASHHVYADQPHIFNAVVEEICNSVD
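Assay system: mABHD4 protein; medium: HEPES pH 7.0, NaCl, Pluronic buffer; dosing: 8.92 µM, single dose; schedule: 45 min + 60 min at 25 °C; signal: FP readout, ex 525 nm / em 598 nm; read-out: normalized percent inhibition of probe labeling; repeats: single replicate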
PRMT1 inh: inhibitors of human PRMT1. Q99873. inhibition, % at 2.79 µM. recombinant PRMT1, activity-based probe fluorescence polarization. actives 1.3% (n = 370,000);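 active = inhibition above about 21% made by adding two undisclosed values, limit read from the data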
TCR CD3 inh: inhibitors of human TCR-CD3 interaction | TAMRA-labeled TCR probe fluorescence, biochemical | AID 651800 | inhibition, % at 9.4 µM | actives 0.37% (n = 360,000); in the data active = inhibition above about 19%;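 also: recombinant mutant TCR 2C K166C tagged with TAMRA read by polarization; 0% = receptor in buffer alone and 100% = receptor with positive control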
HTRA1 inhibitor: blocks human HTRA1 serine peptidase. Q92743. recombinant HTRA1, FP-rhodamine activity-based probe, fluorescence polarization. inhibition, % at 5.96 µM. actives 0.5% (n = 340,000); in the data active = inhibition above about 36%;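 also: 0% = enzyme with DMSO and 100% = wells lacking enzyme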
SIAE primary: blocks human sialic acid acetylesterase | Q9HAT2 | inhibition, % at 9.66 µM | actives 0.69% (n = 370,000) | SIAE FP-Rh probe binding, fluorescence polarization | AID 1053197;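 active = inhibition above a cutoff: mean of compounds within the control limits plus 3 SD of those, cut at about 17% in these data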;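 also: 0% = plate median of compound wells and 100% = probe without SIAE protein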
* = called active by the depositor; x = no result given.

SMILES	ABHD4 inh	PRMT1 inh	TCR CD3 inh	HTRA1 inhibitor	SIAE primary
O=c1oc2ccc(Cl)cc2nc1/C=C(\O)c1cccs1	32*	7	10	3	5
CCCN1C(=O)c2[nH]nc(-c3ccccc3)c2C1c1ccc(F)cc1 (stereo unspecified)	-13	22*	0	x	-7
Cc1nn(-c2ccccc2)c2sc(C(=O)NC3CCCC3)cc12	-35	0	x	x	-3
COc1cccc(C(=O)N(CCN2CCOCC2)Cc2ccc(OC)c(OC)c2)c1	-1	-4	x	x	1
CCC(C)(C)C(=O)N1CCc2cc(S(=O)(=O)N(C)Cc3ccco3)ccc21	-4	6	x	x	-2
Cc1ccc(-n2c(SCC(=O)Nc3ccccc3-c3ccccc3)nnc2-c2ccccn2)cc1	1	-1	x	x	0
Cc1cc(=O)oc2c3c(ccc12)OC/C3=N/N	26	14	22*	13	-7
Cc1ccc(NNS(=O)(=O)c2ccc(C)cc2)cc1	17	64*	-5	24	4
N#CCCCN1C(=O)C(O)(CC(=O)c2ccc3c(c2)OCCO3)c2ccccc21 (stereo unspecified)	4	2	-3	-9	-2
C=C1C(=O)[C@@]23[C@H](O)C[C@@H]4C(C)(C)CC[C@H](O)[C@]4(C)[C@@H]2C[C@H](O)[C@@H]1[C@H]3O	-1	22*	-4	-4	4
Cc1ccc(Nc2c(F)cccc2Cl)c(CC(=O)O)c1	2	-5	x	x	2
O=C(Cc1cn(Cc2ccccc2)c2ccccc12)Nc1ccc(Oc2cccnc2)cc1	-9	2	-1	x	-7
C[C@@H]1CCN(C2CC2)S(=O)(=O)c2c(cccc2N2CCC[C@H]2CO)O1	1	-9	x	x	-2
CCOC(=O)C1(Cc2ccccc2)CCN(Cc2ccc(C)cc2)CC1	2	-2	x	x	5
O=C(CSc1nc2cc([N+](=O)[O-])ccc2n1-c1ccccc1)NCc1ccc2c(c1)OCO2	-6	24*	-1	9	4
COc1ccc2c(C(c3ccccc3O)C3CCCN3S(=O)(=O)c3ccc(C)cc3)cn(C)c2c1 (stereo unspecified)	-29	12	x	x	5
COc1ccc(C(=O)NCc2ccc3c(c2)cc(C)n3C)cc1OC	17	24*	8	12	-2
Cc1ccc(S(=O)(=O)N(C(=O)c2ccncc2)c2ccc(OC(=O)c3ccncc3)c3ccccc23)cc1	18	86*	8	-6	8
COc1ccc(NC(=O)C/C(C)=N/NC(=O)c2cnccn2)cc1	4	0	2	4	2
CCCN(CCC)C(=O)c1ccc2c(c1)N(Cc1ccccc1)C(=O)CS2=O (stereo unspecified)	-1	24*	2	0	5
CN(C)c1ccc(C(=S)N2CCN(c3ccc([N+](=O)[O-])cc3)CC2)cc1	1	23*	1	5	10
COC(=O)[C@]12C[C@H](CC(=O)NCCc3ccccc3OC)C(=O)N(Cc3cccc4ccccc34)C1=C[C@H](C1CCCC1)O[C@@H]2C	-8	-7	x	x	-4
O=C(c1ccccc1)C(Sc1ncn[nH]1)c1ccccc1 (stereo unspecified)	1	23*	-6	-5	9
CC(OC(=O)Cc1ccccc1[N+](=O)[O-])C(=O)NC(=O)NC1CCCCC1 (stereo unspecified)	-2	-1	3	58*	0
Clc1ccc(C2=CC(c3ccco3)n3ncnc3N2)cc1 (stereo unspecified)	-5	64*	8	0	-4
SMILES	ABHD4 inh	PRMT1 inh	TCR CD3 inh	HTRA1 inhibitor	SIAE primary
CC(C)(C)N(NS(=O)(=O)c1ccc(F)cc1)c1ccccc1	8	22*	2	6	7
COc1ccc(Nc2ccc([N+](=O)[O-])cn2)cc1	-4	2	-6	2	4
COc1cc(C(c2c(C(=O)O)[nH]c3ccccc23)c2c(C(=O)O)[nH]c3ccccc23)ccc1OCc1ccccc1	50*	-1	1	20	7
C[C@H](O)[C@@H]1CN2CCc3c([nH]c4c(-c5ccc6c(c5)OCO6)cccc34)[C@@H]2C[C@@H]1N(C)C(=O)NC1CCCCC1	4	3	x	x	-1
COc1ccc2c(c1)-c1nc(/N=C/c3c(O)ccc4ccccc34)sc1CC2	29	21*	6	-3	0
Cc1cccc(CCNC(=O)Cn2ncc3c2-c2cc(C)ccc2OC3)c1	-2	6	x	x	-1
CCC(C)(C)n1nnnc1CN(Cc1ccco1)Cc1cc2cc3c(cc2[nH]c1=O)OCO3	x	x	x	-1	x
COc1ccc2nc(NNC(=O)c3cc(=O)c4ccccc4o3)sc2c1	18	22*	-1	32	12
